Assay results as given in ChEMBL document CHEMBL1130325, “Novel non-nucleoside inhibitors of human immunodeficiency virus type 1 reverse transcriptase. 6. 2-Indol-3-yl- and 2-azaindol-3-yl-dipyridodiazepinones” (J Med Chem, 1997).

Legend:
[1] = system: Human immunodeficiency virus type 1 reverse transcriptase (Human immunodeficiency virus 1), Q72547 [Y181C]; experiment: Inhibition against HIV-1 mutant Y181C reverse transcriptase at 1 mM
[2] = system: Human immunodeficiency virus type 1 reverse transcriptase (Human immunodeficiency virus 1), Q72547 [[…]]; experiment: Inhibition against HIV-1 mutant Y188L reverse transcriptase at 1 mM
[3] = target: Human immunodeficiency virus type 1 reverse transcriptase (Human immunodeficiency virus 1, UniProt Q72547); experiment: Inhibitory concentration against HIV-1 wild type reverse transcriptase
Outline: (§1)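 HIV-1 RT is at 0.63 nM in 50 mM Tris pH 7.8 with 4 mM DTT, 60 mM NaCl, 2 mM MgCl2, 0.02% Chaps, 4.8 μg/mL poly(rC)/oligo(dG) and 0.45 μM [3H]dGTP. Incubation is 30 min at room temperature in triplicate wells; [3H] incorporation is read after acid precipitation, minus EDTA background.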

[4] = target: Human immunodeficiency virus type 1 reverse transcriptase (Human immunodeficiency virus 1, UniProt Q72547, Y181C); experiment: Inhibitory concentration against HIV-1 mutant Y181C reverse transcriptase; outline: as §1
[5] = target: Human immunodeficiency virus type 1 reverse transcriptase (Human immunodeficiency virus 1, UniProt Q72547, Y188L); experiment: Inhibitory concentration against HIV-1 mutant Y188L reverse transcriptase; outline: as §1
[6] = target: Human immunodeficiency virus type 1 reverse transcriptase (Human immunodeficiency virus 1, UniProt Q72547, G190A); experiment: Inhibition against HIV-1 mutant G190A reverse transcriptase […]
[7] = target: Human immunodeficiency virus type 1 reverse transcriptase (Human immunodeficiency virus 1, UniProt Q72547, K103N); experiment: Inhibition against HIV-1 mutant K103N reverse transcriptase […]
[8] = target: Human immunodeficiency virus type 1 reverse transcriptase (Human immunodeficiency virus 1, UniProt Q72547, P236L); experiment: Inhibition against HIV-1 mutant P236L reverse transcriptase […]
[9] = target: Human immunodeficiency virus type 1 reverse transcriptase (Human immunodeficiency virus 1, UniProt Q72547, V106A); experiment: Inhibition against HIV-1 mutant V106A reverse transcriptase […]
[10] = target: Human immunodeficiency virus type 1 reverse transcriptase (Human immunodeficiency virus 1) (UniProt Q72547); experiment: Inhibition against HIV-1 wild type reverse transcriptase […]

| Structure (SMILES) | inhibition [1] | inhibition [2] | IC50 [3] | IC50 [4] | IC50 [5] | IC50 [6] | IC50 [7] | IC50 [8] | IC50 [9] | inhibition [10] |
| --- | --- | --- | --- | --- | --- | --- | --- | --- | --- | --- |
| CCN1c2ncccc2C(=O)N(C)c2ccc(-c3c[nH]c4ccc(OC)cc34)nc21 | 45% | 58% | 200 nM | 230 nM | 730 nM | 600 nM | 935 nM | 404 nM | 3090 nM | 61% |
| CCN1c2ncccc2C(=O)N(C)c2ccc(-c3c[nH]c4cccnc34)nc21 | 18% | 37% | – | – | – | – | – | – | – | 21% |
| CCN1c2ncccc2C(=O)N(C)c2ccc(-c3cc[nH]c3)nc21 | 91% | 78% | 33 nM | 50 nM | 100 nM | 320 nM | – | – | 1000 nM | 95% |
| CCN1c2ncccc2C(=O)N(C)c2ccc(-c3c[nH]c4ccncc34)nc21 | 66% | 3% | 130 nM | 222 nM | – | – | – | – | – | 87% |
| CCN1c2ncccc2C(=O)N(C)c2ccc(-c3c[nH]c4ccccc34)nc21 | 93% | 72% | 28 nM | 28 nM | 90 nM | 12 nM | 97 nM | 79 nM | 49 nM | 96% |
| CCN1c2ncccc2C(=O)N(C)c2ccc(-c3c[nH]c4ccc(F)cc34)nc21 | 59% | 17% | 706 nM | 555 nM | – | – | – | – | – | 63% |
| CCN1c2ncccc2C(=O)N(C)c2ccc(-c3c[nH]c4ncccc34)nc21 | 70% | 39% | 210 nM | 200 nM | 1300 nM | – | – | – | – | 76% |
| CCN1c2ncccc2C(=O)N(C)c2ccc(-c3c[nH]c4cnccc34)nc21 | 81% | 64% | 44 nM | 98 nM | 384 nM | 19 nM | 32 nM | < 1 nM | 228 nM | 94% |
